Data on seven compounds can be found in ChEMBL document CHEMBL1129041, “Design of orally active dual inhibitors of neutral endopeptidase and angiotensin-converting enzyme with long duration of action” (J Med Chem, 1996).

Test [1] has as its target T1, Angiotensin-converting enzyme (Rattus norvegicus, UniProt P47820).
T1 sequence (P47820 whole entry): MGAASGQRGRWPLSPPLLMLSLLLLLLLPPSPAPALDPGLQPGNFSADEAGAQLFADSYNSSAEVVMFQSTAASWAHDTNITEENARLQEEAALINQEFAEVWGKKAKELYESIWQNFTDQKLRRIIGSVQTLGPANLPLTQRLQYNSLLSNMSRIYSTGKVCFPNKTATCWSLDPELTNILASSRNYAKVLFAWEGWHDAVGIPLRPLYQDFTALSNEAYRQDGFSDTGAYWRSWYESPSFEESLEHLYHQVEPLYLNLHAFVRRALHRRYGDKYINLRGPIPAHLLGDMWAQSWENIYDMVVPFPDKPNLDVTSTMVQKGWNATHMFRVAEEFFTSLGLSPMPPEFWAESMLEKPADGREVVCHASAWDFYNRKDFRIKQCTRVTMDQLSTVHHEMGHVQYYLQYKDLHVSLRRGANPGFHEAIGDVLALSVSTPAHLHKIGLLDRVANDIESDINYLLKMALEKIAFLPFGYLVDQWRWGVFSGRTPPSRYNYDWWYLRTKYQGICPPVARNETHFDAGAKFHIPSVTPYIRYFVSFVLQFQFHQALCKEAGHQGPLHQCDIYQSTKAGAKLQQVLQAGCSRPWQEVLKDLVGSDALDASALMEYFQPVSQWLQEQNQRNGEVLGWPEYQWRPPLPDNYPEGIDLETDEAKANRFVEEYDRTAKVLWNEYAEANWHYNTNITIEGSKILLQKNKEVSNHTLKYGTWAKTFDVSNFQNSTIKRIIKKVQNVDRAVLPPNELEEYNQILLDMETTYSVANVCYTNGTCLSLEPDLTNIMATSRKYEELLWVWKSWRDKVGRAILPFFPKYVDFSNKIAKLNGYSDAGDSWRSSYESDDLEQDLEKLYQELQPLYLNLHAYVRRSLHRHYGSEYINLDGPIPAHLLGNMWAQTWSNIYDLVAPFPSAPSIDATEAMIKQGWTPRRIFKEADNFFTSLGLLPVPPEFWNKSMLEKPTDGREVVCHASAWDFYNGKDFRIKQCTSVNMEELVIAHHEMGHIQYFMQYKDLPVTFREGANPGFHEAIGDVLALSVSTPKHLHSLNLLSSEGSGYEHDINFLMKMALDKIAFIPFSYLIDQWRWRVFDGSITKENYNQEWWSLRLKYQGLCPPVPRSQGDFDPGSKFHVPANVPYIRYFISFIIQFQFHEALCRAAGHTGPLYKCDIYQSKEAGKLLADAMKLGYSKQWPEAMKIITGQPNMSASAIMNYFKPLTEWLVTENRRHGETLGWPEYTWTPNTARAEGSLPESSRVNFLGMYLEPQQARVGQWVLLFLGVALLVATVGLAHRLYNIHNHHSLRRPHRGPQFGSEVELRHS
Put plainly: In vitro inhibition of rat angiotensin I converting enzyme. In a few lines:
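ACE purified from rat testis, 0.02 pmol/100 µL final, preincubated 15 min at 37 °C with varying inhibitor in 50 mM Tris-HCl pH 8.0. N-Cbz-Phe-His-Leu added to 0.05 mM final, 15 min; stopped with 2 M NaOH. His-Leu measured fluorimetrically (ex 365, em 495 nm) against a His-Leu calibration curve. IC50 is the mean ± SEM of three experiments in triplicate.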

The target of another test is T2, Neprilysin (Oryctolagus cuniculus, UniProt P08049).
T2 sequence (P08049 whole entry): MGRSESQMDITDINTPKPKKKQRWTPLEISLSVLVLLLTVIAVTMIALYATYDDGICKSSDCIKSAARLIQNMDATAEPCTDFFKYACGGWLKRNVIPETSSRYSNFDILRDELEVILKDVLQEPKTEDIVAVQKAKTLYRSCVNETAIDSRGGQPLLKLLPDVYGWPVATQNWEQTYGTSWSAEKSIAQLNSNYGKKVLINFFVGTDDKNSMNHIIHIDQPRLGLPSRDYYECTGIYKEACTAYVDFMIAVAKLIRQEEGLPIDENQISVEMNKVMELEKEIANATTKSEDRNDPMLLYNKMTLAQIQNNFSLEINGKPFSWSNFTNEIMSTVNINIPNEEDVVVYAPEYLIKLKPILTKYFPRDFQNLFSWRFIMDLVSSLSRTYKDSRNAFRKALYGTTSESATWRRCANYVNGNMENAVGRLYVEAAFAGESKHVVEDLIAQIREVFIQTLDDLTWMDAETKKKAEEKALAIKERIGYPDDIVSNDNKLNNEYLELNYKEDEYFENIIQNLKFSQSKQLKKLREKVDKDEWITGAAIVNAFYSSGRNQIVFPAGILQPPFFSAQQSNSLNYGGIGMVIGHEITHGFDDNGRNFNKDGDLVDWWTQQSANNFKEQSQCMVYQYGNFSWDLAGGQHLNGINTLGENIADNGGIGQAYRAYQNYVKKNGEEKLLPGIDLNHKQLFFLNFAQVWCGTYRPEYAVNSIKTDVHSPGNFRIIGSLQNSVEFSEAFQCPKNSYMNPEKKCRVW
Briefly: In vitro inhibition of neutral endopeptidase. In a few lines:
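NEP purified from rabbit kidney, 1 pmol/100 µL final, preincubated 15 min at 25 °C with increasing inhibitor concentrations in 50 mM Tris-HCl pH 7.4. Substrate [3H]-D-Ala2-Leu-enkephalin at 20 nM final, 30 min; stopped with 0.5 M HCl. [3H]Tyr-D-Ala-Gly separated on polystyrene beads and counted by scintillation. IC50 is the mean ± SEM of three independent experiments run in triplicate.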

Structures are written as SMILES.

With `Cc1ccc([C@H]2CC[C@@H](C(=O)O)N2C(=O)CNC(=O)[C@@H](S)Cc2ccccc2)cc1`, the results for the IC50 (in test [1]; at Neprilysin) were 6.8 nM and 12.5 nM, respectively.

Regarding `Cc1ccccc1[C@H]1CC[C@@H](C(=O)O)N1C(=O)CNC(=O)[C@@H](S)Cc1ccccc1`, the IC50 (as a rule, the midpoint of a concentration-inhibition curve) is 3.1 nM in test [1] and 5.3 nM on Neprilysin.

As for `O=C(NCC(=O)N1[C@@H](c2cccc(O)c2)CC[C@H]1C(=O)O)[C@@H](S)Cc1ccc(O)cc1`, the figures for the IC50 (in test [1]; against Neprilysin) were 0.7 nM and 1.6 nM, respectively.

As to `O=C(NCC(=O)N1[C@@H](c2ccccc2O)CC[C@H]1C(=O)O)[C@@H](S)Cc1ccc(O)cc1`, the IC50 was determined as 0.6 nM in test [1] and 3.5 nM against Neprilysin.

In the case of `O=C(NCC(=O)N1[C@@H](c2ccccc2)CC[C@H]1C(=O)O)[C@@H](S)Cc1ccccc1`, the half-maximal inhibitory concentration (IC50) stood at 0.55 nM in test [1] and 1.6 nM against Neprilysin.

As to `Cc1ccccc1C1CC[C@@H](C(=O)O)N1C(=O)CNC(=O)[C@@H](S)Cc1ccc(O)cc1` (single isomer, unassigned), the IC50 in test [1] was 5 nM; against Neprilysin, 2.7 nM.

For `Cc1ccc([C@H]2CC[C@@H](C(=O)O)N2C(=O)CNC(=O)[C@@H](S)Cc2ccc(O)cc2)cc1`, the IC50 was determined as 2.5 nM in test [1] and 5.5 nM against Neprilysin.
